Data on eight compounds can be found in ChEMBL document CHEMBL2057101, “Fluorocyclines. 2. Optimization of the C-9 side-chain for antibacterial activity and oral efficacy” (J Med Chem, 2012).

In brackets after ≈: the same amount, converted by molar mass.

What all share (format): functional
For test [1], the system named is Staphylococcus aureus. The experiment in a line: Antibacterial activity against tetracycline-susceptible Staphylococcus aureus ATCC 13709 Smith isolate SA100. A digest of the protocol:
(§1)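 Broth microdilution MIC following CLSI methods in cation-adjusted Mueller Hinton broth, prepared fresh and held at 4 °C before testing. Defibrinated horse blood added to the medium where appropriate. Runs accepted when quality control ranges for comparator antibiotics and ATCC QC strains were met.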

For test [2], the system named is Staphylococcus aureus. In words: Antibacterial activity against tetracycline-resistant Staphylococcus aureus isolate SA161 expressing TetM gene. In a few lines:
as §1

The subject of test [3] is Staphylococcus aureus. In words: Antibacterial activity against tetracycline-resistant Staphylococcus aureus isolate SA158 expressing TetK gene.
For test [4], the system named is Streptococcus pneumoniae. In words: Antibacterial activity against Streptococcus pneumoniae ATCC 49619 isolate 106. A digest of the protocol:
(§2)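 MIC by broth microdilution in liquid medium per CLSI, in cation-adjusted Mueller Hinton broth made fresh and held at 4 °C before testing. Horse blood (defibrinated) added to the medium where appropriate. Runs were accepted only when the comparator antibiotics and ATCC QC strains fell within their recommended ranges.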

Test [5] relates to Streptococcus pneumoniae. The experiment in a line: Antibacterial activity against tetracycline-resistant Streptococcus pneumoniae isolate 160 expressing tetM gene.
Test [6] relates to Escherichia coli. The experiment in a line: Antibacterial activity against Escherichia coli ATCC 25922 isolate 107. In a few lines:
as §2

Test [7] concerns Escherichia coli. In words: Antibacterial activity against Escherichia coli isolate EC155 expressing tetA gene. A digest of the protocol:
as §2

Test [8] deals with Klebsiella pneumoniae. In words: Antibacterial activity against Klebsiella pneumoniae ATCC 13883. In a few lines:
as §2

On to `CN(C)[C@@H]1C(O)=C(C(N)=O)C(=O)[C@@]2(O)C(O)=C3C(=O)c4c(O)c(CNCC(C)(C)C)cc(F)c4C[C@H]3C[C@@H]12`, for which the MIC – broadly, the least concentration at which growth counts as inhibited – worked out at 2 µg/mL (≈ 3.76 µM) in test [1]; 4 µg/mL (≈ 7.52 µM) in test [2]; 2 µg/mL (≈ 3.76 µM) in test [3]; 0.25 µg/mL (≈ 0.47 µM) in test [4]; 0.25 µg/mL (≈ 0.47 µM) in test [5]; 4 µg/mL (≈ 7.52 µM) in test [6]. Further, the MIC was 16 µg/mL (≈ 30.1 µM) in test [7] and 8 µg/mL (≈ 15 µM) in test [8].
Regarding `CN(C)[C@@H]1C(O)=C(C(N)=O)C(=O)[C@@]2(O)C(O)=C3C(=O)c4c(O)c(NC(=O)c5cccs5)cc(F)c4C[C@H]3C[C@@H]12`, the MIC was 0.13 µg/mL (≈ 0.233 µM) in test [1]; 0.25 µg/mL (≈ 0.448 µM) in test [2]; 0.5 µg/mL (≈ 0.897 µM) in test [3]; 16 µg/mL (≈ 28.7 µM) in test [4]; 16 µg/mL (≈ 28.7 µM) in test [5]; greater than 32 µg/mL in test [6]. The MIC in test [7] and in test [8] was greater than 32 µg/mL throughout.
As to `CN(C)[C@@H]1C(O)=C(C(N)=O)C(=O)[C@@]2(O)C(O)=C3C(=O)c4c(O)c(NC(=O)[C@@H]5CC(F)(F)CN5C)cc(F)c4C[C@H]3C[C@@H]12`, the minimum inhibitory concentration (MIC) in test [1] is 1 µg/mL (≈ 1.68 µM); in test [2], 1 µg/mL (≈ 1.68 µM); in test [3], 1 µg/mL (≈ 1.68 µM); in test [4], 0.5 µg/mL (≈ 0.841 µM); in test [5], 0.5 µg/mL (≈ 0.841 µM); in test [6], greater than 32 µg/mL. The MIC in test [7] and in test [8] was greater than 32 µg/mL in each case.
Take `CN(C)[C@@H]1C(O)=C(C(N)=O)C(=O)[C@@]2(O)C(O)=C3C(=O)c4c(O)c(Nc5ccncn5)cc(F)c4C[C@H]3C[C@@H]12`: the MIC in test [1] came to 0.25 µg/mL (≈ 0.476 µM); in test [2] it was 2 µg/mL (≈ 3.81 µM); in test [3], 2 µg/mL (≈ 3.81 µM); in test [4], 0.063 µg/mL (≈ 0.12 µM); in test [5], 0.5 µg/mL (≈ 0.951 µM); in test [6] it was 2 µg/mL (≈ 3.81 µM). In addition, the MIC in test [7] is greater than 32 µg/mL; in test [8], 8 µg/mL (≈ 15.2 µM).
Turning to `CN(C)[C@@H]1C(O)=C(C(N)=O)C(=O)[C@@]2(O)C(O)=C3C(=O)c4c(O)c(NC(=O)c5cccn5C)cc(F)c4C[C@H]3C[C@@H]12`, the MIC in test [1] was 0.25 µg/mL (≈ 0.451 µM); in test [2] it was 0.5 µg/mL (≈ 0.902 µM); in test [3] it was 0.5 µg/mL (≈ 0.902 µM); in test [4] it was 8 µg/mL (≈ 14.4 µM); in test [5], 8 µg/mL (≈ 14.4 µM); in test [6], greater than 32 µg/mL. For the same compound, the MIC in test [7] and in test [8] was greater than 32 µg/mL each time.
`CN(C)[C@@H]1C(O)=C(C(N)=O)C(=O)[C@@]2(O)C(O)=C3C(=O)c4c(O)c(NC(=O)CNC(C)(C)C)cc(F)c4C[C@H]3C[C@@H]12`: the MIC in test [1] was 0.25 µg/mL (≈ 0.446 µM); in test [2] it was 0.25 µg/mL (≈ 0.446 µM); in test [3], 0.063 µg/mL (≈ 0.112 µM); in test [4] it was 0.016 µg/mL (≈ 0.0285 µM); in test [5], 0.016 µg/mL (≈ 0.0285 µM); in test [6] it was 0.25 µg/mL (≈ 0.446 µM). For the same compound, the MIC in test [7] came to 2 µg/mL (≈ 3.57 µM); in test [8], 1 µg/mL (≈ 1.78 µM).
For `CN(C)[C@@H]1C(O)=C(C(N)=O)C(=O)[C@@]2(O)C(O)=C3C(=O)c4c(O)c(NC(=O)CN5CCCC5)cc(F)c4C[C@H]3C[C@@H]12` [ERAVACYCLINE], the MIC in test [1], in test [2], in test [3], in test [4], in test [5] and in test [6] was 0.016 µg/mL (≈ 0.0286 µM) in each case. Besides, the MIC in test [7] is 1 µg/mL (≈ 1.79 µM); in test [8], 0.125 µg/mL (≈ 0.224 µM).
`CN(C)[C@@H]1C(O)=C(C(N)=O)C(=O)[C@@]2(O)C(O)=C3C(=O)c4c(O)c(NS(=O)(=O)c5cccs5)cc(F)c4C[C@H]3C[C@@H]12`: the MIC in test [1] was 0.5 µg/mL (≈ 0.842 µM); in test [2], 1 µg/mL (≈ 1.68 µM); in test [3], 0.5 µg/mL (≈ 0.842 µM); in test [4], 0.25 µg/mL (≈ 0.421 µM); in test [5] it was 1 µg/mL (≈ 1.68 µM); in test [6], greater than 32 µg/mL. Moreover, the MIC in test [7] and in test [8] was greater than 32 µg/mL throughout.
